Data on five compounds can be found in publication PMC6013806 (Chemical Science, 2016).

Series [1] deals with T1, human RXFP1 (Homo sapiens, UniProt Q9HBX9).
T1 sequence (Q9HBX9 1-757): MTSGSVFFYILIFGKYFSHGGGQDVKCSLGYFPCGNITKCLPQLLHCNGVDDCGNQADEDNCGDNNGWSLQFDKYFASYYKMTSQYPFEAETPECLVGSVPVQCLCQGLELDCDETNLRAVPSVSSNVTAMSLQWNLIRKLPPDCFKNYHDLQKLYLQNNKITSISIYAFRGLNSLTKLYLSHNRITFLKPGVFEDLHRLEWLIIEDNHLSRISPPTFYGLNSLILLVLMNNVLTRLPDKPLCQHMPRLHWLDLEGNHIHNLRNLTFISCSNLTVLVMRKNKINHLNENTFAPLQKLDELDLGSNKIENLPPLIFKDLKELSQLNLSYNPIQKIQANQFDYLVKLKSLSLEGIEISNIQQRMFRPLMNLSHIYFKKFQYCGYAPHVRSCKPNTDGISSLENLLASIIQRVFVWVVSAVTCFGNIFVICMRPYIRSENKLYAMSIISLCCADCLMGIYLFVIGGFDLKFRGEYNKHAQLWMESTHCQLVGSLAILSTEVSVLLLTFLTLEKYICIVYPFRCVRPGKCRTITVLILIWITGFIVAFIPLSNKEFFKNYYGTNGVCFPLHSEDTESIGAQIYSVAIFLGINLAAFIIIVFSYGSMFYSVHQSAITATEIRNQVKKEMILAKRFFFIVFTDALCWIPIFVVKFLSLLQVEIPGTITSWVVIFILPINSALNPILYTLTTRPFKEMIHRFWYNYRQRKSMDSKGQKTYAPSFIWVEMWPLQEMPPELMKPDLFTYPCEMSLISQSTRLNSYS
Kind of series: Competition binding with europium-labelled H2 relaxin in HEK-RXFP1 cells. The conditions noted are these: HEK-293T cells stably expressing RXFP1; compared with B7-33. A digest of the protocol:
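Whole-cell competition binding on HEK-293T cells stably transfected with RXFP1. Cells were grown in RPMI 1640 with 10% FCS, penicillin, streptomycin and 2 mM L-glutamine, then plated on poly-L-lysine-coated wells. Eu3+-labelled H2 relaxin was competed by increasing concentrations of unlabelled test peptide. % specific binding was measured in triplicate wells, repeated ≥3 times; one-site fit gave pIC50.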

Series [2] concerns the target T1, human RXFP1. Kind of series: cAMP reporter gene assay, HEK-293T cells expressing human RXFP1. Type of series: cell-based. The conditions noted are these: HEK-293T cells stably expressing RXFP1. A digest of the protocol:
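HEK-293T cells expressing human RXFP1 were co-transfected with a pCRE β-galactosidase cAMP reporter plasmid and plated. After 24 h they were incubated with increasing concentrations of test peptide in parallel with H2 relaxin. Points were run in triplicate, with ≥3 independent experiments; pEC50 values were derived.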
Background: Reporter assays use an easily measured gene product as a stand-in for the process of interest.

Series [3] deals with Relaxin Family Peptide Receptor 1 (RXFP1), human, stably expressed in HEK-293T cells (human) (UniProt Q9HBX9). Kind of series: competition binding with Eu3+-labelled H2 relaxin on whole cells.
The conditions of series [4]: cited from earlier work.
The conditions of series [5]: cited from earlier work. The source holds these as a separate data set.
Series [6] has as its system MMP-2 in rat renal myofibroblasts. Kind of series: MMP-2 levels by gelatin zymography, rat renal myofibroblasts. In kind it is cell-based. In short, it runs like this:
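Rat renal myofibroblasts were isolated from injured kidneys 3 days after unilateral ureteric obstruction. They were exposed to test compound at 16.8 nM (≃100 ng mL−1) for 72 h, with or without an RXFP1 antagonist (relaxin B-chain Arg13/Arg17→Lys); H2 relaxin was run at equivalent concentration. MMP-2 in media diluted 1:5–1:10 was read by gelatin zymography and densitometry. Three experiments were run in duplicate.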

As to “AcB7-33: Acetylated B7-33 (Ac-VIKLCGRELVRAQIAICGMSTWSKRSL-NH2; cysteine pairing not given here; UniProt P04090 31-57, looked up, fragment)”, the “binding affinity at HEK-RXFP1 (in words)” value with human RXFP1 [1] is on record as “no change”. Further, in the series with human RXFP1 [2], the “cAMP activity at HEK-RXFP1 (in words)” value is “no change”. Human gene-2 relaxin (ligand): the negative-log Ki (pKi) in series [3] came out at 8.96. Consider “B1-29: native H2 relaxin B-chain with 29 residues”, for which the solubility in water entry in series [4] was “insoluble in water”. Further, in series [5], the functional activity result was “functionally inactive”. In series [3], “B7-33 (H2 relaxin B-chain-only analogue) (peptide)” yielded a negative-log Ki (pKi) of 5.54.

With `Cc1cc(Cn2cnc3c2C[C@@H](C(=O)O)N(C(=O)C(c2ccccc2)c2ccccc2)C3)ccc1N(C)C` [PD123319], in series [6] (antagonist alone), the “effect of antagonist alone on basal MMP-2 expression” value is “neither the RXFP1 nor AT2 receptor antagonists alone affected basal MMP-2 expression”. Moreover, the “effect of antagonist on MMP-promoting effects of B7-33” value in series [6] (rat renal myofibroblasts treated with B7-33) is given as “completely blocked”.

In general, pKi refers to −log10 of the Ki, conventionally taken in molar units. Higher therefore signals a low Ki.
